Measured values from PMC6585461 (Biomaterials, 2019).

Key:
blood glucose = assay: Hypoglycemic effect of insulin formulations; type: in vivo, BALB/c mice; settings: fasted mice, s.c., 2 IU/kg
In short: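 Healthy BALB/c mice, 6-7 weeks old, were fasted overnight with water only and kept fasted throughout, n=6 per group. They received a subcutaneous injection at an insulin dose of 2 IU/kg, either free insulin or insulin loaded in nanocarriers at a 1/10 insulin:polymer mass ratio. Blood glucose was followed with a glucose meter over 0-6 h. Area above the curve was calculated by the trapezoidal method.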

SKOV-3 cells = assay: Intracellular uptake of RB-BSA by confocal microscopy; type: cell-based; settings: BSA ~60 μg/mL, 2 h, 37 °C
In short: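 SKOV-3 cells in McCoy's 5A with 10% FBS were seeded at 5 × 10⁴ per well and allowed to adhere for 24 h. Lysosomes were labelled with LysoTracker Green DND-26 for 30 min at 37 °C. Rhodamine B-labelled BSA, free or nanocarrier-loaded (final BSA ~60 μg/mL), was added for 2 h. Cells were washed three times with PBS, fixed in 4% paraformaldehyde for 15 min at room temperature, DAPI-stained and imaged by laser scanning confocal microscopy.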

Substance: insulin: insulin (MW: 5807 Da)
- glycemic decrease (blood glucose; 30 min after injection, n=6): 32%
- blood glucose recovery, % of basal level (blood glucose; after 2 h): 80%
- time of maximal blood glucose drop (nadir) (blood glucose; n=6): 1 h

Substance: RB-BSA: Rhodamine B (RB)-labeled BSA, model protein
- cellular uptake of RB-BSA (free or loaded in the nanocarrier) (SKOV-3 cells): minimal
